Test results reported in article PMC6331712 (ChemistryOpen, 2019).
“And” between values parts separate entries of the source, which are not always exact repeats. Identical values can stand only once.

Assays:
TAMH cells = experiment: MTT cell viability assay, TAMH cells; type: cell-based, mouse; conditions: for LD50 / LD25: TAMH cells, MTT; for LD50: 24 h exposure; for LD25: 48 h exposure; for Tox./Act. (toxicity/activity ratio, safety index): average LD25 (48 h, TAMH) divided by average EC50 (KV7.2/3)
In short: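 MTT viability read-out in TAMH (transgenic mouse hepatocyte) and HEP-G2 (human hepatoma) cell lines. LD50 was taken after 24 h of exposure. […] LD50 values are means with standard deviations of 4–5 independent determinations. The ratio uses the mean EC50 from a thallium-flux KV7.2/3 assay (30 min exposure, four-parameter logistic fit).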

[1] = Anodic peak potential by cyclic voltammetry; type: physicochemical; conditions: 1.0 mM compound in 100 mM TRIS‐buffer (pH 7.4)
[2] = LogD7.4 determination from HPLC retention times with calibration curve; type: physicochemical; conditions: pH 7.4; for logD 7.4: from HPLC retention factor and calibration curve
KV7.2/KV7.3 channel = KV7.2/KV7.3 channel (Homo sapiens, UniProt O43525+O43526); type: cell-based; conditions: for Emax: HEK293; for KV7.2/KV7.3 channel opening activity (in words): thallium flux assay, compared with 1
HEP‐G2 cells = experiment: MTT cell viability assay, HEP-G2 cells; type: cell-based, human; conditions: for LD50 / LD25: HEP‐G2 cells, MTT; for LD50: 24 h exposure; for LD25: 48 h exposure; for Tox./Act. (toxicity/activity ratio, safety index): average LD25 (48 h, HEP‐G2) divided by average EC50 (KV7.2/3)

Sequence of KV7.2/KV7.3 channel (O43525 whole entry): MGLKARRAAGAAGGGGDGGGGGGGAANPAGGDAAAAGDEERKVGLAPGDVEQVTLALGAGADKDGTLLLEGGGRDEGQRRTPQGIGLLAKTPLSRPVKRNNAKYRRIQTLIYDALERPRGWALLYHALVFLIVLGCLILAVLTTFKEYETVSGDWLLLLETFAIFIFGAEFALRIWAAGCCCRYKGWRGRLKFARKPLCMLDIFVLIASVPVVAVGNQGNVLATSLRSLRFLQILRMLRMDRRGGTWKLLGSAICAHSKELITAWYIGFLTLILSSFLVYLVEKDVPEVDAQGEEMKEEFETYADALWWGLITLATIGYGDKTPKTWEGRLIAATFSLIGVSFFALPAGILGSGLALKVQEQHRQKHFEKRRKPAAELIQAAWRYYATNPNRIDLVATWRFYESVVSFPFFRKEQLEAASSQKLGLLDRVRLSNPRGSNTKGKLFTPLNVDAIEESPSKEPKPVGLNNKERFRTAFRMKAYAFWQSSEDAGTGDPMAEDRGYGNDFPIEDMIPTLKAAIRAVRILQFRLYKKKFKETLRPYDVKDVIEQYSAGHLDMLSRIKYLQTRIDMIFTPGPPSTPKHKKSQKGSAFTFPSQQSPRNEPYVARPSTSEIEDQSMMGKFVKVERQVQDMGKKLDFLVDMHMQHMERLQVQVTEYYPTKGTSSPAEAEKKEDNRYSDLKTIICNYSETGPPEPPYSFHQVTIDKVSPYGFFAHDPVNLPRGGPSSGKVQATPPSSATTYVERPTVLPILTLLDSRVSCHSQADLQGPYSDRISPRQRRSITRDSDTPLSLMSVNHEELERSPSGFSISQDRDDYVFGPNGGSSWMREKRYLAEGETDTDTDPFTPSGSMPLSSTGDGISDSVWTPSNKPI
Sequence of KV7.2/KV7.3 channel (O43526 whole entry): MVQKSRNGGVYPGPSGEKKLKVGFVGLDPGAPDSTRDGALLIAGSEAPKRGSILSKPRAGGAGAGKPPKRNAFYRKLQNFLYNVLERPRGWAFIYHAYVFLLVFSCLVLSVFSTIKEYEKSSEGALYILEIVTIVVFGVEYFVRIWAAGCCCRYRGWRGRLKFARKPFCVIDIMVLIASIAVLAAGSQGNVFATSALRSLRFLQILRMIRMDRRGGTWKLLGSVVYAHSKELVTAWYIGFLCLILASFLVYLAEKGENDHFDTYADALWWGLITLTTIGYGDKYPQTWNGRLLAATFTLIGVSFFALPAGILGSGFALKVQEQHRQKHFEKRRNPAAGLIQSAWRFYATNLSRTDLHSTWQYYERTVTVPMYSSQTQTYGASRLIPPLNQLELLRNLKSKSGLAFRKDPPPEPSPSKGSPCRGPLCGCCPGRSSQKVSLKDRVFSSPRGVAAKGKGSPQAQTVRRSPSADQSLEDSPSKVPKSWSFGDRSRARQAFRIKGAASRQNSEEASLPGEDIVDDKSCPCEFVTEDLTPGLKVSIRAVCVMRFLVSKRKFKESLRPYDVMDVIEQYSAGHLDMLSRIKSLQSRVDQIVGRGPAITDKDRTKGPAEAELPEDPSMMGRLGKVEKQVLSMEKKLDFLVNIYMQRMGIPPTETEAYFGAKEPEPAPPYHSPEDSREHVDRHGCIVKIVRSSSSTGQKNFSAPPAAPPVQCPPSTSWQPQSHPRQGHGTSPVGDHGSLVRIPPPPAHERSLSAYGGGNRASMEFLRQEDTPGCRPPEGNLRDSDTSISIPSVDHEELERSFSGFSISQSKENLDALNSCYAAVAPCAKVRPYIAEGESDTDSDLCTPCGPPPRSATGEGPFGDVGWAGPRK

Row | SMILES | LD50 (TAMH cells) | LD25 (TAMH cells) | Anodic peak potential E pa [1] | chromatographic logD [2] | EC50 (KV7.2/KV7.3 channel) | Emax (KV7.2/KV7.3 channel) | LD50 (HEP‐G2 cells) | LD25 (HEP‐G2 cells) | Tox./Act. (toxicity/activity ratio, safety index) (HEP‐G2 cells) | KV7.2/KV7.3 channel opening activity (in words) (KV7.2/KV7.3 channel) | logD 7.4 [2] | Tox./Act. (toxicity/activity ratio, safety index) (TAMH cells)
1 | CCOC(=O)Nc1ccc(SCc2ccc(F)cc2)nc1C [9 h, E t hyl [6-(4-fluorobenzylthio)-2-methylpyridin-3-yl]carbamate] | >10 µM | >10 µM | 855 mV | 3.85 | 0.269 ± 0.031 µM | 129 ± 3% | >30 µM | 25 ± 16 µM | 93 | – | – | –
2 | CCOC(=O)Nc1ccc(SC(=O)c2ccc(F)cc2)nc1N [9 e, S-{6-Amino-5-[(ethoxycarbonyl)amino]pyridin-2-yl} 4-fluorobenzothioate] | >125 µM | – | 573 mV | 3 | > 10 µM | – | >250 µM | – | – | inactive in the tested concentration range | – | –
3 | Nc1nc([S+]([O-])Cc2ccc(F)cc2)ccc1NC(=O)c1ccc(F)c(F)c1 (centres unmarked) [10 a, N-[2-Amino-6-(4-fluorobenzylsulfinyl)pyridin-3-yl]-3 ,4-difluorobenzamide] | >100 µM | – | 628 mV | 3.24 | > 10 µM | – | >125 µM | – | – | – | – | –
4 | CCOC(=O)Nc1ccc([S+]([O-])Cc2ccc(F)cc2)nc1C (centres unmarked) [10 d] | >500 µM | – | n.o.^[g] | 3.02 | > 10 µM | – | >500 µM | – | – | – | – | –
5 | CCOC(=O)Nc1ccc(SCc2ccccn2)nc1N [9 d, Ethyl-{2-amino-6-[(pyridin-2-ylmethylthio)pyridin-3-yl]}carbamate] | >1000 µM | – | 499 mV | – | – | – | 831 ± 149 µM | – | – | – | 2.62 | –
6 | CNc1nc(SCc2ccccc2)ccc1NC(=O)Cc1cc(F)cc(F)c1 [9 g, N‐[6‐(Benzylthio)‐2‐(methylamino)pyridin‐3‐yl]‐2‐(3,5‐difluorophenyl)acetamide] | >7.5 µM | 6 ± 3 µM and 6 ± 03 µM | 631 mV | 4.27 | 0.015 ± 0.002 µM | 147 ± 9% | >10 µM | 4 ± 4 µM | 267 | markedly more potent and effective | – | 400
7 | Nc1nc(SCc2ccc(F)cc2)ccc1NC(=O)c1ccc(F)c(F)c1 [9 a, N-{2-A mino-6-[(4-fluorobenzyl)thio]pyridin-3-yl}-3,4-difluorobenzamide] | >30 µM | 13 ± 04 µM | 442 mV | 3.9 | 0.26 ± 0.082 µM | 100 ± 23% | 8 ± 3 µM | 4 ± 1 µM | 15 | as active as the marketed drug 1 | – | 50
8 | CCOC(=O)Nc1ccc([S+]([O-])Cc2ccc(-c3ccccc3)cc2)nc1N (centres unmarked) [10 b, E t hyl {6-[(1,1'-biphenyl-4-yl)methylsulfinyl]-2-aminopyridin-3-yl}carbamate] | >63 µM | – | 654 mV | 3.72 | > 10 µM | – | >63 µM | – | – | – | – | –
9 | CCOC(=O)Nc1ccc(SCc2cc(OC)cc(OC)c2)nc1N [9 c, Ethyl-{2-amino-6-[(3 ,5-dimethoxybenzylthio)pyridin-3-yl]}carbamate] | >250 µM | – | 450 mV | – | – | – | 134 ± 22 µM | – | – | – | 3.61 | –
10 | CCOC(=O)Nc1ccc(NCc2ccc(F)cc2)nc1N [Compound 1, Flupirtine, reference compound] | 487 ± 51 µM | 103 ± 47 µM | 350 mV | 2.96 | 0.918 ± 0.099 µM | 100% | 547 ± 111 µM | 74 ± 40 µM | 81 | – | – | 112
11 | CCOC(=O)Nc1ccc(SCCN2CCCCC2)nc1N [9 f] | >500 µM | – | 573 mV | – | – | – | >500 µM | – | – | – | 2.04 | –
12 | CCOC(=O)Nc1ccc(SCc2ccc(-c3ccccc3)cc2)nc1N [9 b, Ethyl-{6-[(1,1'-biphenyl-4-yl)methylthio]-2-aminopyridin-3-yl}carbamate] | >63 µM | 14 ± 13 µM | 452 mV | 4.34 | 0.253 ± 0.042 µM | 69 ± 9% | >250 µM | – | – | as active as the marketed drug 1 | – | 55
